Assay results as given in the RNAGym collection of RNA variant scans (doi:10.1002/anie.201605470).

B1: Osa-1-4 twister ribozyme (parent)
chain: CCGCCUAACACUGCCAAUGCCGGUCCCAAGCCCGGAUAAAAGUGGAGGGGGCGG

Variants of: B1
Experiment: self-cleavage, relative activity (ratio to wild type); higher = more cleavage; co-transcriptional
Procedure, shortened: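 Relative activity is the fraction cleaved divided by that of the wild-type ribozyme. The library came from a DNA template for a 54-nucleotide Oryza sativa twister ribozyme, doped at the 48 positions downstream of the cleavage site with 97 % wild-type base and 1 % of each other base. After 2 h of in vitro transcription at 37 °C with co-transcriptional self-cleavage, the RNA was reverse-transcribed with a template-switching oligonucleotide, amplified by PCR and deep-sequenced, and reads with or without upstream sequence gave the cleavage status.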

| Variant | self-cleavage |
| --- | --- |
| A16C G48A | 0.06 |
| A16C G48C | 0.07 |
| A16C G48U | 0.06 |
| C15U G42U | 0.06 |
| C15U G42C | 0.06 |
| C15U G42A | 0.12 |
| A16C G51A | 0.53 |
| A16C G51C | 0.12 |
| A16C G51U | 0.35 |
| A16C C20A | 0.83 |
| A16C C20G | 0.12 |
| A16C C20U | 0.93 |
| A16C C26A | 0.03 |
| A16C C26G | 0.1 |
| A16C C26U | 0.76 |
| A16C G23U | 0.06 |
| A16C G23C | 0.04 |
| A16C G23A | 0.14 |
| A16G A29C | 0.08 |
| A16G A29U | 0.27 |
| A16G A29G | 0.39 |
| A16G G35U | 0.93 |
| A16G G35A | 0.87 |
| A16G G35C | 0.8 |

| Variant | self-cleavage |
| --- | --- |
| A16C A7U | 0.15 |
| A16C A7G | 0.17 |
| A16C A7C | 0.07 |
| C15U G50U | 0.43 |
| C15U G50C | 0.23 |
| C15U G50A | 0.47 |
| C15U G44U | 0.16 |
| C15U G44C | 0.23 |
| C15U G44A | 0.08 |
| A16C A36G | 1.01 |
| A16C A36C | 0.33 |
| A16C A36U | 0.99 |
| A16G A36G | 1.01 |
| A16G A36C | 0.86 |
| A16G A36U | 1.06 |
| C15U C27G | 0.06 |
| C15U C27U | 0.08 |
| A16G A28C | 1 |
| A16G A28U | 0.92 |
| A16G A28G | 0.6 |
| A16C A39U | 0.95 |
| A16C A39C | 0.89 |
| A16C A39G | 0.95 |
| A16C G42U | 0.52 |

| Variant | self-cleavage |
| --- | --- |
| A16C G42C | 0.11 |
| A16C G42A | 0.6 |
| A16C C32G | 0.12 |
| A16C C32A | 0.07 |
| A16C C32U | 0.09 |
| C15U U37G | 0.76 |
| C15U U37C | 0.36 |
| C15U U37A | 0.62 |
| A16G A17G | 0.92 |
| A16G A17U | 0.94 |
| A16G A17C | 0.91 |
| A16C G13U | 0.04 |
| A16C G13A | 0.08 |
| A16C G13C | 0.04 |
| C15U G48A | 0.05 |
| C15U G48U | 0.03 |
| C15U G48C | 0.05 |
| A16C A46G | 0.06 |
| A16C A46U | 0.07 |
| A16C A46C | 0.06 |
| C15U C31G | 0.06 |
| C15U C31A | 0.03 |
| C15U C31U | 0.06 |
| C15U G53U | 0.1 |

| Variant | self-cleavage |
| --- | --- |
| C15U G53A | 0.12 |
| C15U G53C | 0.05 |
| A16G G47C | 0.2 |
| A16G G47A | 0.6 |
| A16G G47U | 0.49 |
| A16C A28G | 0.16 |
| A16C A28C | 0.83 |
| A16C A28U | 0.76 |
| A16G G48C | 0.15 |
| A16G G48A | 0.18 |
| A16G G48U | 0.1 |
| A16C C9U | 0.77 |
| A16C C9A | 0.5 |
| A16C C9G | 0.51 |
| A16C C15G | 0.54 |
| A16C C15A | 0.39 |
| A16C C15U | 0.62 |
| C15U G35A | 0.59 |
| C15U G35U | 0.35 |
| C15U G35C | 0.07 |
| A16C G35U | 0.64 |
| A16C G35A | 0.61 |
| A16C G35C | 0.17 |
| A16G G44C | 0.96 |

| Variant | self-cleavage |
| --- | --- |
| A16G G44A | 0.96 |
| A16G G44U | 0.95 |
| A16G G50A | 0.77 |
| A16G G50U | 1.02 |
| A16G G50C | 0.95 |
| A16G C15U | 0.45 |
| A16G C15A | 0.61 |
| A16G C15G | 0.78 |
| C15U G23C | 0.03 |
| C15U G23U | 0.03 |
| C15U G23A | 0.06 |
| C15U U12C | 0.06 |
| C15U U12G | 0.1 |
| C15U U12A | 0.11 |
| A16C G49U | 0.08 |
| A16C G49A | 0.09 |
| A16C G49C | 0.05 |
| C15U G54U | 0.43 |
| C15U G54A | 0.16 |
| C15U G54C | 0.14 |
| A16G G34A | 0.84 |
| A16G G34U | 0.82 |
| A16G G34C | 0.74 |
| C15U G49C | 0.04 |

| Variant | self-cleavage |
| --- | --- |
| C15U G49U | 0.04 |
| C15U G49A | 0.05 |
| A16C A17G | 0.9 |
| A16C A17U | 0.98 |
| A16C A17C | 0.87 |
| A16C C14A | 0.08 |
| A16C C14U | 0.27 |
| A16C C14G | 0.29 |
| A16C U37C | 1.02 |
| A16C U37A | 0.84 |
| A16C U37G | 0.96 |
| A16G A7C | 0.08 |
| A16G A7G | 0.61 |
| A16G A7U | 0.13 |
| A16G A8C | 0.09 |
| A16G A8G | 0.76 |
| A16G A8U | 0.5 |
| A16G C11A | 0.85 |
| A16G C11G | 0.65 |
| A16G C11U | 0.95 |
| A16G C26G | 0.13 |
| A16G C26U | 0.93 |
| A16G C26A | 0.08 |
| A16C G34A | 0.44 |

| Variant | self-cleavage |
| --- | --- |
| A16C G34C | 0.23 |
| A16C G34U | 0.34 |
| C15U C33G | 0.03 |
| C15U C33U | 0.06 |
| C15U C33A | 0.05 |
| A16G C33G | 0.08 |
| A16G C33U | 0.87 |
| A16G C33A | 0.26 |
| A16C G53A | 0.65 |
| A16C G53U | 0.25 |
| A16C G53C | 0.09 |
| C15U G19U | 0.46 |
| C15U G19C | 0.12 |
| C15U G19A | 1.03 |
| A16G G22U | 0.82 |
| A16G G22C | 0.19 |
| A16G G22A | 1 |
| A16G A46G | 0.1 |
| A16G A46U | 0.11 |
| A16G A46C | 0.15 |
| A16C A41U | 0.97 |
| A16C A41C | 0.74 |
| A16C A41G | 0.63 |
